# Laboratory results published in article PMC2842018 (European journal of nuclear medicine and molecular imaging, 2008).
# Experiments:
# glioblastoma = glioblastoma patients, radiotherapy plus temozolomide; ref [1]; cited from earlier work
# α3 integrin = details: ovarian cancer, ref [7]; cited from earlier work
# [1] = tested on: U-87MG cells (α3 integrin); experiment: Fluorescence microscopy of U-87MG cells stained with biotinylated LXY1; type: cell-based, human
# Procedure, shortened: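 U-87MG cells at 80–90% confluence were dissociated with 0.05% trypsin-EDTA. Each sample (3×10⁵ cells) was incubated with biotinylated peptide in PBS with 10% FBS and 1 mM MnCl2 for 30 min on ice, washed three times, given streptavidin-Alexa488 for 30 min and washed once. Cells were cytospun onto slides (2000 rpm, 2 min), mounted with DAPI medium and viewed by fluorescence microscopy. For blocking, unlabeled peptide or anti-α3 integrin antibody (clone P1B5) was co-incubated.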
compound,measurement,setting,value
Cn1nnc2c(C(N)=O)ncn2c1=O [temozolomide],median survival,glioblastoma,14.6 months
cDGXGXXc,binding preference and specificity,α3 integrin,bind preferentially to ovarian cancer with high specificity against α3 integrin
cdGLGBNc (disulfide) [LXY1],blocking of cell staining by biotinylated LXY1,"[1]; excess unlabeled LXY1 or anti-α3 antibody (clone P1B5) as blocker, streptavidin-Alexa488",almost completely abolished
cdGLGBNc-linker-linker-Biotin (disulfide) [LXY1-biotin],staining of U-87MG cells,"[1]; biotinylated LXY1 30 min, streptavidin-Alexa488 30 min, DAPI counterstain",Strong staining
